In paper PMC6314015 (Bioorganic & medicinal chemistry, 2018):
Entries after “also recorded” stand apart in the source; their conditions may differ.

Assays:
[1] = assay type: binding; settings: for calcein fluorescence upon addition of chelator: 4 μM chelator (2 equivalents), 2 μM calcein-Fe^3+, PBS pH 7.4
Method in brief: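 Fe3+-calcein formed by equilibrating 4 μM ferric ammonium citrate with 4 μM calcein in PBS for 4 h. Compounds were freshly made at 100 μM in PBS pH 7.4; for activation, 100 μM prochelator was incubated with 5 mM H2O2 for 12 h. 2 μM Fe3+-calcein plus 4 μM compound or mixture, 2 h, 25 °C; fluorescence at 485/535 nm. Triplicate wells averaged; calcein-only wells = 100%.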

[2] = 1H NMR characterization of hydrolytic stability in D2O; assay type: physicochemical
Method in brief: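 Prochelator stocks (10 mM in DMSO-d6) diluted to 500 μM in D2O with 5% DMSO-d6, or to 200 μM with 2% DMSO-d6 for one analog. Solutions equilibrated 1 h before 1H NMR. Intact prochelator and isoniazid fraction estimated by integrating the hydrazone-compound aromatic peak against the corresponding isoniazid peak.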

[3] = UV-Vis spectrophotometry of hydrolysis equilibrium in PBS pH 7.4; assay type: physicochemical; settings: for hydrolysis equilibrium constant K: PBS pH 7.4, equilibrated mixtures at various concentrations; for fold improved hydrolytic stability compared to BSIH: from K values
Method in brief: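 DMSO stocks were diluted into PBS pH 7.4 (100 μM). Spectra were recorded in 1-cm quartz cuvettes every 1 min over 30 min; 100 μM isoniazid + 100 μM aldehyde fragment served as reference. For K, equilibrated solutions at several initial concentrations were read at 263 and 321 nm, and component concentrations were solved from fitted extinction coefficients. K = [INH][FBA]/[prochelator], averaged across concentrations.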

[4] = tested on: ARPE-19 retinal pigment epithelial cells; assay: Inherent cytotoxicity, CellTiter-Blue viability; assay type: cell-based, human; settings: 72 h incubation, up to 100 μM
Method in brief: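 Confluent ARPE-19 cells (DMEM/F12 1:1 with 10% FBS, 37 °C, 5% CO2) were washed three times with MEM. Cells were exposed to prochelators at 5–100 μM final in MEM with up to 1% DMSO for 72 h. Viability measured by CellTiter-Blue; triplicate runs, standard deviation.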

[5] = tested on: ARPE-19 cells; assay: Cytoprotection against H2O2-induced oxidative damage; assay type: cell-based, human
Method in brief: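 ARPE-19 cells were grown to confluence (DMEM/F12 1:1, 10% FBS, 37 °C, 5% CO2) and washed with MEM. Cells were pretreated 5 h with prochelators or chelators in MEM, then given 200 μM H2O2 (final) and incubated 19 h more. Viability read by CellTiter-Blue, as % of MEM-only control; H2O2-only as negative control; triplicate, SD.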

[6] = tested on: ARPE-19 cells; assay: Cytoprotection against paraquat-induced oxidative damage; assay type: cell-based, human; settings: 10 mM paraquat, 48 h; for cytoprotection against paraquat damage: prochelators; for cytoprotection against paraquat-induced cell death: chelators, Figure S5
[7] = Solubility in aqueous buffers; assay type: physicochemical; settings: aqueous buffer
[8] = cited from earlier work
[9] = tested on: H9c2 cardiomyoblasts; settings: after 72 h; cited from earlier work
[10] = comparable solutions (500 μM); cited from earlier work
[11] = same concentration (500 μM); cited from earlier work
[12] = cited from earlier work; remark: listed apart in the source
[13] = pH 7.4, total ligand 10 µM, iron 1 µM; cited from earlier work
[14] = prochelators, 5 h pre-incubation, 200 μM H2O2, viability after 19 h

CC1(C)OB(c2cc3c(cc2/C=N/NC(=O)c2ccncc2)OCO3)OC1(C)C [(MD)BSIH, (E)-N’-((6-(4,4,5,5-tetramethyl-1,3,2-dioxaborolan-2-yl)benzo[d][1,3]dioxol-5-yl)methylene)isonicotinohydrazide]
increase in chelator released compared to BSIH ([1]; after H2O2 activation): 50% | hydrolysis fragments in the equilibrated solution ([2]; 200 μM in D2O, 2% DMSO-d6): 20% | hydrolysis equilibrium constant K, fold lower than parent BSIH [3]: ~ 2 fold | hydrolysis equilibrium constant K [3]: (8.0 ± 0.6) × 10^−6 M | fold improved hydrolytic stability compared to BSIH [3]: 1.9 fold | cytotoxicity [4]: non-toxic | concentration effective for cytoprotection [5, 14]: 25 µM | cytoprotection against paraquat damage [6]: dose-dependent recovery of cell viability

COc1ccc(/C=N/NC(=O)c2ccncc2)cc1B1OC(C)(C)C(C)(C)O1 [(m-OMe)BIIH, (E)-N’-(4-methoxy-3-(4,4,5,5-tetramethyl-1,3,2-dioxaborolan-2-yl)benzylidene)isonicotinohydrazide]
hydrolysis products by 1H NMR upon dilution in D2O ([2]; 500 μM in D2O, 5% DMSO-d6): no additional peaks corresponding to potential hydrolysis products were observed | UV-Vis spectrum over time in PBS buffer ([3]; PBS buffer, Figure S3): remains unchanged over time | cytoprotection from peroxide damage [5, 14]: lack of cytoprotection

COc1ccc(/C=N/NC(=O)c2cccnc2)c(B2OC(C)(C)C(C)(C)O2)c1 [(m-OMe)BSNH, (E)-N’-(4-methoxy-2-(4,4,5,5-tetramethyl-1,3,2-dioxaborolan-2-yl)benzylidene)nicotinohydrazide]
solubility [7]: ≥ 300 µM

COc1ccc(/C=N/NC(=O)c2ccncc2)c(O)c1 [(m-OMe)SIH]
solubility [7]: ≤ 50 µM

COc1ccc(/C=N/NC(=O)c2cccnc2)c(O)c1 [(m-OMe)SNH, (E)-N’-(2-hydroxy-4-methoxybenzylidene)nicotinohydrazide]
calcein fluorescence upon addition of chelator [1]: more than 90% | solubility [7]: ≥ 300 µM

COc1ccc(B2OC(C)(C)C(C)(C)O2)c(/C=N/NC(=O)c2ccncc2)c1 [(p-OMe)BSIH, (E)-N’-(5-methoxy-2-(4,4,5,5-tetramethyl-1,3,2-dioxaborolan-2-yl)benzylidene)isonicotinohydrazide]
INH at equilibrium ([2]; 500 μM in D2O, 5% DMSO-d6, 1 h equilibration): 15% | hydrolysis equilibrium constant K [3]: (1.1 ± 0.1) × 10^−5 M | fold improved hydrolytic stability compared to BSIH [3]: 1.3 fold | concentration effective for cytoprotection [5, 14]: 25 µM | increase in H2O2-dependent conversion rate relative to the m-Cl compound [8]: ~5 fold

COc1ccc(O)c(/C=N/NC(=O)c2ccncc2)c1 [(p-OMe)SIH, (E)-N’-(2-hydroxy-5-methoxybenzylidene)isonicotinohydrazide]
calcein fluorescence upon addition of chelator [1]: more than 90% | cytoprotection against paraquat-induced cell death [6]: ~ 40%

C/C(=N\NC(=O)c1ccncc1)c1ccccc1OCc1ccc(B2OC(C)(C)C(C)(C)O2)cc1 [BHAPI]
TC50 [9]: 37.1 ± 7.7 µM

CC1(C)OB(c2ccccc2/C=N/NC(=O)c2ccncc2)OC1(C)C [BSIH, (E)-N’-(2-(4,4,5,5-tetramethyl-1,3,2-dioxaborolan-2-yl)benzylidene)isonicotinohydrazide]
cytotoxicity [4]: non-toxic | cytoprotection against paraquat damage [6]: failed to protect cells from paraquat damage; also recorded: lack of cytoprotection | intact prochelator at equilibrium [10]: 80% | SIH generated from peroxide activation [11]: 51% | stability in plasma ([12]; 10 h incubation in plasma): little degradation

CNC(=S)N/N=C/c1ccccc1B1OC(C)(C)C(C)(C)O1 [BSMTH, (E)-N-methyl-2-(2-(4,4,5,5-tetramethyl-1,3,2-dioxaborolan-2-yl)benzylidene)hydrazine-1-carbothioamide]
cytoprotection from peroxide damage [5, 14]: lack of cytoprotection; also recorded: ineffective | cytoprotection against paraquat damage [6]: lack of cytoprotection

CC1(C)OB(c2ccccc2/C=N/NC(=S)Nc2ccccc2)OC1(C)C [BSPTH, (E)-N-phenyl-2-(2-(4,4,5,5-tetramethyl-1,3,2-dioxaborolan-2-yl)benzylidene)hydrazine-1-carbothioamide]
cytoprotection from peroxide damage [5, 14]: modest cellular protection | cytoprotection against paraquat damage [6]: lack of cytoprotection

O=C(O)CN(CC(=O)O)Cc1cc2c(cc1O)Oc1cc(O)c(CN(CC(=O)O)CC(=O)O)cc1C21OC(=O)c2ccccc21 [Calcein]
pFe [13]: 20.3

C/C(=N\NC(=O)c1ccncc1)c1ccccc1O [HAPI, (E)-N’-(1-(2-hydroxyphenyl)ethylidene)isonicotinohydrazide, reference compound]
cytoprotection against paraquat-induced cell death [6]: ~ 40%

O=C(N/N=C/c1ccccc1O)c1ccncc1 [SIH, (E)-N’-(2-hydroxybenzylidene)isonicotinohydrazide]
cytoprotection against paraquat-induced cell death [6]: ~ 40% | stability in buffer ([12]; buffer at pH 7.4): remains intact | stability in cell culture media and plasma ([12]; cell culture media and plasma): degrades within hours

CNC(=S)N/N=C/c1ccccc1O [SMTH, (E)-2-(2-hydroxybenzylidene)-N-methylhydrazine-1-carbothioamide]
calcein fluorescence upon addition of chelator [1]: no effect on the quenched signal | cytoprotection from peroxide damage ([5]; chelators, H2O2-stressed cells, Figure S4): no protective effect | cytoprotection against paraquat-induced cell death [6]: failed to protect cells

Oc1ccccc1/C=N/NC(=S)Nc1ccccc1 [SPTH, (E)-2-(2-hydroxybenzylidene)-N-phenylhydrazine-1-carbothioamide]
calcein fluorescence upon addition of chelator [1]: failed to fully restore calcein emission | cytoprotection against paraquat-induced cell death [6]: ~ 40%
